From ChEMBL document CHEMBL3352044, “Synthesis and structure-activity relationship studies of N-benzyl-2-phenylpyrimidin-4-amine derivatives as potent USP1/UAF1 deubiquitinase inhibitors with anticancer activity against nonsmall cell lung cancer” (J Med Chem, 2014) come the findings set out here.

SMILES strings stand for the structures. Converted amounts (≈) assume the structure as drawn. The source made the active and inactive calls. The calls are words filed in the database; no cut-off is given here.

For series [1], the target named is Ubiquitin carboxyl-terminal hydrolase 1/WD repeat-containing protein 48 (Homo sapiens, UniProt O94782). The series is described as follows: Inhibition of human USP1/UAF1 using ubiquitin-rhodamine110 substrate by fluorescence assay.
Series [2] has as its target T1, Ubiquitin carboxyl-terminal hydrolase 1/WD repeat-containing protein 48 (Homo sapiens, UniProt O94782+Q8TAF3). Briefly: Inhibition of human USP1/UAF1 in human […] cells assessed as increase in Ub-PCNA measured at 1 uM after 4 hrs by Western blotting analysis. The format is cell-based.
Series [3] is described as follows: Cytotoxicity against human H1299 cells assessed as reduction in colony formation at 5 uM after 7 days. The class given is functional. The note with it: NCI-H1299, 168 h, read-out: INH. The essentials:
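H1299 cells seeded at 200 cells/well, attached overnight, then exposed to 5 μM compound or equal volume DMSO. After 7 days, fixed with 20% methanol and stained with 0.1% crystal violet; percent survival scored versus DMSO control.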

The target in series [4] is T1, Ubiquitin carboxyl-terminal hydrolase 1/WD repeat-containing protein 48. Briefly: Inhibition of human USP1/UAF1 in human […] cells assessed as increase in Ub-PCNA measured after 4 hrs by Western blotting analysis. The class given is cell-based.
The target is the same in series [5]. Briefly: Inhibition of human USP1/UAF1 using ubiquitin-rhodamine110 substrate by fluorescence assay.
The target is the same in series [6]. Briefly: Inhibition of human USP1/UAF1 in human H1299 cells assessed as reduction in colony formation up to 25 uM after 7 days. The format is cell-based.
Series [7] relates to Liver microsome. Briefly: Half life in rat liver microsomes in presence of NADPH. The class given is ADME. The essentials: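 Rat liver microsomes with NADPH; half-life in minutes.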
The test system of series [8] is Liver. Briefly: Half life in mouse liver microsomes. The format is ADME. The essentials: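 Incubated with mouse liver microsomes in the presence of NADPH, run by a contract lab; read-out is the half-life (T1/2) in minutes.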
Series [9] deals with T2, Adenosine receptor A3 (Homo sapiens) (UniProt P0DMS8).
T2 sequence (whole entry): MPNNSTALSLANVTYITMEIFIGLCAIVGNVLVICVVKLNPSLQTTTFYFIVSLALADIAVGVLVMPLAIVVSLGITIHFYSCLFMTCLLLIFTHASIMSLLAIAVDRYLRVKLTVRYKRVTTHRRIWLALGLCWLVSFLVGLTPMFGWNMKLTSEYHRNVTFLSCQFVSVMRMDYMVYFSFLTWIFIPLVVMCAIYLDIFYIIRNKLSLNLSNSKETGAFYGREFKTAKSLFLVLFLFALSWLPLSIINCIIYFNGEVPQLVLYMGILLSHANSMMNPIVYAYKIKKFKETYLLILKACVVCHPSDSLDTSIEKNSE
The series is described as follows: Inhibition of adenosine A3 receptor (unknown origin) at 10 uM. The essentials:
(§1)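 Single concentration of 10 μM in an 80-target panel of GPCRs, ion channels and transporters; percent inhibition recorded.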

A short description of series [10]: Chemical stability of the compound in PBS buffer at pH 7.4 after 48 hrs. The format is physicochemical. The note with it: read-out: Stability. The essentials:
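PBS buffer pH 7.4 for 48 h; percent compound remaining.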

In series [11] the target is T3, 5-hydroxytryptamine receptor 2C (Homo sapiens) (UniProt P28335).
T3 sequence (whole entry): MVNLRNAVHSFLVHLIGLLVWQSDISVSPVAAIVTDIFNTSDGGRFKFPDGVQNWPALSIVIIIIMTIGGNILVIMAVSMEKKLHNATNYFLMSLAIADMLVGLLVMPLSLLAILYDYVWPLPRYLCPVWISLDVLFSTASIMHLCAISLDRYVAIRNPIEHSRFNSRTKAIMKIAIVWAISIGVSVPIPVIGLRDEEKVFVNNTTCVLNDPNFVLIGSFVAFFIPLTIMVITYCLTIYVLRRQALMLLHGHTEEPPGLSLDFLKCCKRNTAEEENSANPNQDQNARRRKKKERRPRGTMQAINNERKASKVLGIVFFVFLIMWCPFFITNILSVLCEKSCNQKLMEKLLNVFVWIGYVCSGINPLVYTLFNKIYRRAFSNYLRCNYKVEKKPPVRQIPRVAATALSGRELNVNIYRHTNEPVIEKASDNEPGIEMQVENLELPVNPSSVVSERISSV
Briefly: Inhibition of 5-HT2C (unknown origin) at 10 uM. The essentials: as §1

For series [12], the system named is Liver microsome. Briefly: Half life in human liver microsomes. The class given is ADME. The essentials: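 Human liver microsomes in the presence of NADPH; half-life (min).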
Series [13] concerns the target Melatonin receptor type 1A (Homo sapiens) (UniProt P48039). Briefly: Inhibition of MT1 (unknown origin) at 10 uM. The essentials: as §1
In series [14] the target is T4, Peroxisome proliferator-activated receptor gamma (Homo sapiens) (UniProt P37231).
T4 sequence (whole entry): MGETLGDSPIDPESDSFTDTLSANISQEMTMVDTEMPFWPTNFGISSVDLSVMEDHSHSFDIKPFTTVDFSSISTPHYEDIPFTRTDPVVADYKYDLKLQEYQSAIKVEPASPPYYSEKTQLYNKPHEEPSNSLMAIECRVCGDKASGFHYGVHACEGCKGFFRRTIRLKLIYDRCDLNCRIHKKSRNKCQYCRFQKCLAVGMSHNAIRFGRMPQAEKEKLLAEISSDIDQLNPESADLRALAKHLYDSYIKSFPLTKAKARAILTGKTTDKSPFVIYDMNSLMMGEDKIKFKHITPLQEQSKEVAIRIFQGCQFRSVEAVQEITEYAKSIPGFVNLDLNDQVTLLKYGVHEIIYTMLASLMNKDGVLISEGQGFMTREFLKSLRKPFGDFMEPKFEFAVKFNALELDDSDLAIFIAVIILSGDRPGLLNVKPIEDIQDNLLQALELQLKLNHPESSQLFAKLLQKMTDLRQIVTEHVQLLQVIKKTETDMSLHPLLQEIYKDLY
Briefly: Inhibition of PPARgamma (unknown origin) at 10 uM. The essentials: as §1

The species named for series [15] is Homo sapiens. Briefly: Inhibition of Calcium channel (unknown origin) at 10 uM. The essentials: as §1
A short description of series [16]: Permeability of the compound from apical to basolateral direction in human Caco2 cells. The format is ADME, cell-based. The note with it: caco-2.
A short description of series [17]: Lipophilicity, log D of the compound at pH 7.4 by shake-flask method. The class given is physicochemical. Particulars: buffer. The essentials: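 Log D at pH 7.4 by miniaturized (scaled-down) shake-flask method.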
A short description of series [18]: Kinetic aqueous solubility of the compound in PBS at pH 7.4. The format is physicochemical. The note with it: read-out: Kinetic_solubility.
Series [19] concerns the target 5-hydroxytryptamine receptor 2B (Homo sapiens) (UniProt P41595). The series is described as follows: Inhibition of 5-HT2B (unknown origin) at 10 uM. The essentials:
as §1

Series [20] is described as follows: Stability of the compound in mouse plasma after 2 hrs. The note with it: read-out: Stability. The class given is ADME, cell-free. The essentials:
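Mouse plasma incubation for 2 h; percent compound remaining.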

Series [21] concerns the target 5-hydroxytryptamine receptor 2A (Homo sapiens) (UniProt P28223). Briefly: Inhibition of 5-HT2A (unknown origin) at 10 uM. The essentials:
as §1

Ubiquitin carboxyl-terminal hydrolase 1/WD repeat-containing protein 48 (Homo sapiens, UniProt O94782), sequence (O94782 whole entry): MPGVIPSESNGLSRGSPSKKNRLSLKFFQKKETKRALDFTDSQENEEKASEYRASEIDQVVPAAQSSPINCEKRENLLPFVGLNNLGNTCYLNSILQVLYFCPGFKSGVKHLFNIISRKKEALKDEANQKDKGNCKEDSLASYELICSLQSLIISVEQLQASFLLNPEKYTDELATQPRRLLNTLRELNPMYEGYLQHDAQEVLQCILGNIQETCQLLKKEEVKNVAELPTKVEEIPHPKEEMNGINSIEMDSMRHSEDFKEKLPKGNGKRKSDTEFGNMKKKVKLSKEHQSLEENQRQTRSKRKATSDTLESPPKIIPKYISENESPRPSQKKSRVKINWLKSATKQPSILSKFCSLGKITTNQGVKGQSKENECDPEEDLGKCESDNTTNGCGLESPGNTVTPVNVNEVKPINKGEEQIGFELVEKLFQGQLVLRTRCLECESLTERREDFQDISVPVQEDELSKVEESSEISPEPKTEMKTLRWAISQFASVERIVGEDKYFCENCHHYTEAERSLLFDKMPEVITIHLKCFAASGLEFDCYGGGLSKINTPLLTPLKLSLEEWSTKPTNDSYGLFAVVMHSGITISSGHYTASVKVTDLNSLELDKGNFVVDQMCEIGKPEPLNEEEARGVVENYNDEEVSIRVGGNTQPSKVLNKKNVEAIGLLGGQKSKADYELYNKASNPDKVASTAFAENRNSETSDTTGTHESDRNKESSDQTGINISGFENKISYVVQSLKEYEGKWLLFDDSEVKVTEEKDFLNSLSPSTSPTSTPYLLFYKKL
Ubiquitin carboxyl-terminal hydrolase 1/WD repeat-containing protein 48 (Homo sapiens, UniProt O94782), sequence (Q8TAF3 whole entry, further chain): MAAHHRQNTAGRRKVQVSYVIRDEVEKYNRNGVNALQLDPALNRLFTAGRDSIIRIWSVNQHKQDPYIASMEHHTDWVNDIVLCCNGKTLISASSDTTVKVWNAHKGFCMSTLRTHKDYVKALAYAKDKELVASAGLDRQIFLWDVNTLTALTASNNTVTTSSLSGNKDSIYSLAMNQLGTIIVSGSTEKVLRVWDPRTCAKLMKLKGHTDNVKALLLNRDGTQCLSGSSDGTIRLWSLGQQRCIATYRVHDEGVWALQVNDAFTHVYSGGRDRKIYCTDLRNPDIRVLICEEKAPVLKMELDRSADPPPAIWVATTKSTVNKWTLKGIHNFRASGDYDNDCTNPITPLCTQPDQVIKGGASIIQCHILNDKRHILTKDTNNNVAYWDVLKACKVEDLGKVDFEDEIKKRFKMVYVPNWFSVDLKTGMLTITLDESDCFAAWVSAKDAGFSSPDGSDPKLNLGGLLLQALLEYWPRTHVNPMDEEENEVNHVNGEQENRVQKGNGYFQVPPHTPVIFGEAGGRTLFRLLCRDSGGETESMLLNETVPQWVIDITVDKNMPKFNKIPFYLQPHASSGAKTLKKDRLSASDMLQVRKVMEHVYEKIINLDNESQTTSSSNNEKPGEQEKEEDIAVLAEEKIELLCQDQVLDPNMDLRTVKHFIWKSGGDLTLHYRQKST
5-hydroxytryptamine receptor 2A (Homo sapiens), sequence (P28223 whole entry): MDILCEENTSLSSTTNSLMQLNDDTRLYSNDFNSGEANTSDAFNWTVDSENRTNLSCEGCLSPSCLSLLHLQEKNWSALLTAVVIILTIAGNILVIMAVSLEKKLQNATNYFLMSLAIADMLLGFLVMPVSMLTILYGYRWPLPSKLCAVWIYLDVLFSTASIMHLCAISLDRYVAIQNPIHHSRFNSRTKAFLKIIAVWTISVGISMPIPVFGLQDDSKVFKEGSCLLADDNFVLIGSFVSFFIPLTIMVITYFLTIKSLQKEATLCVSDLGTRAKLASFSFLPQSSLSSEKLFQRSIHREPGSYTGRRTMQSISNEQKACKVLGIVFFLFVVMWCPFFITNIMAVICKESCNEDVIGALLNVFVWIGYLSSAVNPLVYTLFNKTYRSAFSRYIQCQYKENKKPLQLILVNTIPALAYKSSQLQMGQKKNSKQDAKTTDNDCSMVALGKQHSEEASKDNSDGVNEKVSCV
Melatonin receptor type 1A (Homo sapiens), sequence (P48039 whole entry): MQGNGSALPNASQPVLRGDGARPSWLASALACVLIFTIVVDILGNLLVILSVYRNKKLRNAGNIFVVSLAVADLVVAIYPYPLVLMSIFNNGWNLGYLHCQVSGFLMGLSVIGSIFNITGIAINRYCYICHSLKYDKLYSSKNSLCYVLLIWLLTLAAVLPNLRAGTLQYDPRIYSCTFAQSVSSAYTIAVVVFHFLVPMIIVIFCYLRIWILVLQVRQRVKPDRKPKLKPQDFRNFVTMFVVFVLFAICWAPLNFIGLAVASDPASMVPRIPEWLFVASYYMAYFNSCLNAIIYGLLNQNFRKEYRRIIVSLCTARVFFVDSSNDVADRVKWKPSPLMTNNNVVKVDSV
5-hydroxytryptamine receptor 2B (Homo sapiens), sequence (P41595 whole entry): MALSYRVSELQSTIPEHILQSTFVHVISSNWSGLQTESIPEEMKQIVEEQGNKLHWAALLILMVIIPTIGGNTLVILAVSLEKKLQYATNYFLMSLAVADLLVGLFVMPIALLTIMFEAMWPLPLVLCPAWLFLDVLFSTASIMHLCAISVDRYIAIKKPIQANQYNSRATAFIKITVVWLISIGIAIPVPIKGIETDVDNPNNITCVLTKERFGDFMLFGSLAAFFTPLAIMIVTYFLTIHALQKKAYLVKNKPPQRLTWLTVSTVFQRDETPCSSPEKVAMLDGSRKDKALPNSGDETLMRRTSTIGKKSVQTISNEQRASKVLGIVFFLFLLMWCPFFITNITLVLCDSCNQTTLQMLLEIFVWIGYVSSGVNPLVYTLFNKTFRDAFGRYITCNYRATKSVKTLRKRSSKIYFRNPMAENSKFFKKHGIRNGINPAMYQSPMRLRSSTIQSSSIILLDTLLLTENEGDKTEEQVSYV
T1 sequence (O94782 whole entry): as the sequence (O94782 whole entry) above
T1 sequence (Q8TAF3 whole entry): as the sequence (Q8TAF3 whole entry, further chain) above

`Cc1cnc(-c2ccccc2C(C)C)nc1NCC1CCN(c2cccnc2)CC1`: in series [1], the IC50 is 0.08 µM. The result in series [2] was Active. The inhibition at 5 µM in [3] is > 70%. Further, the inhibition entry in series [4] was “Dose-dependent effect”.

Take `Cc1cnc(-c2ccccc2C2COC2)nc1NCc1ccc(-n2ccnn2)cc1`: in series [5], the IC50 result is “Not Active”. Besides, in series [6], the inhibition result is “inactive”. Moreover, the t1/2 in series [7] was > 30 min.

Molecule `FC(F)(F)c1ccccc1-c1nc(NCc2cccs2)c2ccccc2n1` displayed an IC50 in series [1] of 7.9 µM. In addition, in series [4], the inhibition entry is “Dose-dependent effect”.

As to `Cc1cnc(-c2ccccc2C(C)C)nc1NCc1ccc(-n2ccnn2)cc1`, the t1/2 stood at 15 min in [8], 26 min in series [12] and 15 min in series [7]. The inhibition in series [9], in series [11], in [13], in series [14], in [15] and in [19] was > 50% each time. Further, the inhibition in series [21] is > 50%. The remaining at 48 h in series [10] came out at 99%. The Papp in series [16] is 22.98 ×10⁻⁶ cm/s. The molecule further showed a logD in series [17] of 1.97. For the same molecule, in [18], the solubility kinetic was found to be 86 µM (≈ 33.1 µg/mL). Moreover, the remaining at 2 h in series [20] amounted to 99%. In series [3], the inhibition at 5 µM was > 70%.
